Active and inactive are the calls of the source. No cut-off for these calls is given here.
Key:
Mus musculus [1] = test: Anticonvulsant activity in ip dosed NMRI mouse assessed as dose required to cause protection against subcutaneous pentylene tetrazole-induced seizure after 4 hrs; assay type: functional; details: read-out: MED
Method in brief: (§1)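 Mice received 20, 40 and 100 mg/kg test doses. Seizures were induced by electrical shock (MES) or PTZ injection (scPTZ) at 0.5 and 4 h after dosing. The value recorded is the minimal dose protecting more than 50% of mice against seizure.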

Mus musculus [2] = test: Anticonvulsant activity in NMRI mouse assessed as protection against maximal electroshock-induced seizures at 20 to 100 mg/kg, ip after 4 hrs; assay type: functional, organism-based; method in brief: as §1
Mus musculus [3] = test: Anticonvulsant activity in NMRI mouse assessed as protection against subcutaneous pentylene tetrazole-induced seizure at 20 to 100 mg/kg, ip after 0.5 hrs; assay type: functional, organism-based; method in brief: as §1
Mus musculus [4] = test: Anticonvulsant activity in NMRI mouse assessed as protection against maximal electroshock-induced seizures at 20 to 100 mg/kg, ip after 0.5 hrs; assay type: functional, organism-based; method in brief: as §1
[5] = Neurotoxicity in ip dosed NMRI mouse assessed as dose required to cause minimal motor impairment after 0.5 hrs by rotarod test; assay type: toxicity, organism-based; details: in vivo, read-out: MTC50
Method in brief: (§2)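 Rotarod motor-impairment test in mice given 20, 40 and 100 mg/kg doses, read 0.5 and 4 h after administration. The value recorded is the minimal dose producing toxicity in more than 50% of mice.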

[6] = Neurotoxicity in ip dosed NMRI mouse assessed as dose required to cause minimal motor impairment after 4 hrs by rotarod test; assay type: toxicity, organism-based; details: in vivo, read-out: MTC50; method in brief: as §2
Mus musculus [7] = test: Neurotoxicity in NMRI mouse assessed as minimal motor impairment at 20 to 100 mg/kg, ip after 0.5 hrs by rotarod test; assay type: toxicity, organism-based; parameters: dose 20-100 mg/kg, route intraperitoneal; details: in vivo; method in brief: as §2
Mus musculus [8] = test: Anticonvulsant activity in ip dosed NMRI mouse assessed as dose required to cause protection against maximal electroshock-induced seizures after 0.5 hrs; assay type: functional; details: read-out: MED; method in brief: as §1
Mus musculus [9] = test: Anticonvulsant activity in ip dosed NMRI mouse assessed as dose required to cause protection against maximal electroshock-induced seizures after 4 hrs; assay type: functional; details: read-out: MED; method in brief: as §1
Mus musculus [10] = test: Neurotoxicity in NMRI mouse assessed as minimal motor impairment at 20 to 100 mg/kg, ip after 4 hrs by rotarod test; assay type: toxicity, organism-based; parameters: dose 20-100 mg/kg, route intraperitoneal; details: in vivo; method in brief: as §2
Mus musculus [11] = test: Anticonvulsant activity in ip dosed NMRI mouse assessed as dose required to cause protection against subcutaneous pentylene tetrazole-induced seizure after 0.5 hrs; assay type: functional; details: read-out: MED; method in brief: as §1

Structure (SMILES) | minimal effective dose (Mus musculus [1]) [mg/kg] | Activity (Mus musculus [2]) | Activity (Mus musculus [3]) | Activity (Mus musculus [4]) | TD50 at 0.5 h [5] [mg/kg] | TD50 at 4 h [6] [mg/kg] | Activity (Mus musculus [7]) | minimal effective dose (Mus musculus [8]) [mg/kg] | minimal effective dose (Mus musculus [9]) [mg/kg] | Activity (Mus musculus [10]) | minimal effective dose (Mus musculus [11]) [mg/kg]
Cc1cccn2c(/C=N/OCc3cn(Cc4ccc([N+](=O)[O-])cc4)nn3)c(-c3ccc(F)cc3)nc12 | 40 | inactive | inactive | inactive | 100 | 100 | – | – | – | – | –
Cc1ccc(-c2nc3ccc(Br)cn3c2/C=N/OCc2cn(Cc3ccc([N+](=O)[O-])cc3)nn2)cc1 | 20 | – | – | – | – | – | Non-toxic | 40 | 100 | Non-toxic | 20
Cc1ccc(-c2nc3c(C)cccn3c2/C=N/OCc2cn(Cc3ccc([N+](=O)[O-])cc3)nn2)cc1 | 20 | – | – | – | – | – | Non-toxic | 40 | 40 | Non-toxic | 20
C#CCO/N=C/c1c(-c2ccc(C)cc2)nc2c(C)cccn12 | 20 | – | – | – | – | – | Non-toxic | 20 | 40 | Non-toxic | 20
Cc1cccn2c(/C=N/OCc3cn(Cc4ccc(C#N)cc4)nn3)c(-c3ccc(F)cc3)nc12 | 40 | inactive | inactive | inactive | 100 | 100 | – | – | – | – | –
